Data published in paper PMC6287896 (Anti-Cancer Drugs, 2018).

Legend:
DU-145 cells = assay: WST-1 assay for cell viability and cytotoxicity; type: cell-based, human; details: 23.4 mmol/l, 4 day incubation, read up to 8 h, P≤0.01
PC-3 cells = assay: WST-1 assay for cell viability and cytotoxicity; type: cell-based, human; details: 23.4 mmol/l, 4 day incubation, read up to 8 h, P≤0.01
Plasma stability = type: in vitro ADME; details: over 2 h
Method in brief: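 Human plasma was spiked with test compound and incubated separately at 25 and 37°C. Drug levels were measured over 120 min.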

[1] = Plasma pharmacokinetics and bioavailability after intravenous and oral dosing; type: in vivo; details: mouse, other: oral gavage and intravenous bolus
Method in brief: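 Mice were dosed by intravenous bolus or oral gavage, with plasma sampled over 24 h and one sacrifice per time point. Plasma was protein-precipitated with acetonitrile/methanol, evaporated and reconstituted in 0.1% acetic acid. Quantitation was by C18 UHPLC–tandem MS with heated ESI and positive-mode SRM (240.100→110.054), against spiked mouse plasma calibrants. Half-life was taken from concentration–time profiles.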

Tissue levels = type: in vivo; details: mouse heart, liver, kidney, brain; up to 24 h; i.v. and oral
Method in brief: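 After intravenous or oral dosing, liver, kidney, heart and brain were collected at sacrifice. Tissue was homogenised in ice-cold 0.1% acetic acid (10 ml/g) and centrifuged. Acetonitrile/methanol was added to the supernatant, followed by vortexing, centrifugation, evaporation and reconstitution in 0.1% acetic acid. Samples were quantified by LC–MS/MS (SRM 240.100→110.054) against spiked blank-tissue calibrants.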

[2] = Acute toxicity, oral up and down procedure; type: in vivo, mouse; details: 2000 mg/kg, monitored 48 h, repeated twice on other animals
[3] = Dose-response: serum markers of organ function; type: in vivo, mouse
Method in brief: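 Mice were dosed intravenously with vehicle or 50, 100 or 200 mg/kg test compound (six per group). They were euthanised by CO2 with cervical dislocation at 6 or 18 h, and blood and tissue were collected. Serum AST, GGT, CRP and troponin I were measured by colorimetric assays to assess liver, kidney and heart function. Tissues were examined for gross pathology.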

[4] = test system: DU-145 prostate carcinoma cells; assay: DU-145 xenografts in athymic nude mice; type: in vivo, mouse; details: 30 days
[5] = intravenous 50, 100 or 200 mg/kg, 6 or 18 h

C[C@@H]1C[C@@H](n2cnc(C(N)=O)c2N)[C@H](O)[C@H]1O [ICA-1s, 5-amino-1-((1R,2S,3S,4R)-2,3-dihydroxy-4-methylcyclopentyl)-1H-imidazole-4-carboxamide]
in-vitro cytotoxicity (WST-1, absorbance at 450 nm) (DU-145 cells): significant cytotoxicity
in-vitro cytotoxicity (WST-1, absorbance at 450 nm) (PC-3 cells): significant cytotoxicity
stability in human plasma (Plasma stability; 25°C (ambient)): stable
stability in human plasma (Plasma stability; 37°C): stable
half-life [1]: 5.7 h
accumulation in major organs (tissue levels) (Tissue levels): did not appear to indicate accumulation
acute toxicity outcome at highest dose of the UDP [2]: survived with no observable adverse reaction
serum CRP versus control ([3]; intravenous 200 mg/kg, 6 h after treatment, P=0.033): significant rise
serum AST versus control [3, 5]: no significant difference
serum GGT versus control [3, 5]: no significant difference
serum troponin I versus control [3, 5]: no significant difference
serum CRP versus control, all other readings ([3]; intravenous 50, 100 or 200 mg/kg, 6 or 18 h, other than 200 mg/kg at 6 h): no significant difference
average tumor size of treated xenografts ([4]; 100 mg/kg subcutaneous daily, untreated 156.4 mm^2): 76.8 mm^2
tumor growth rate relative to untreated tumors ([4]; DU-145 xenografts, treated vs untreated): almost half the rate
